Drawing on ChEMBL document CHEMBL3351592, “Marine spongian sesquiterpene phenols, dictyoceratin-C and smenospondiol, display hypoxia-selective growth inhibition against cancer cells” (2014), this text covers inhibition for eight molecules.

The test system of assay [1] is DU-145. As to the kind of experiment: Antiproliferative activity against human DU145 cells assessed as growth inhibition under hypoxic condition at 1 to 30 uM after 24 hrs by MTT assay. Type of assay: functional, cell-based.
Assay [2] concerns DU-145. As to the kind of experiment: Antiproliferative activity against human DU145 cells assessed as growth inhibition under hypoxic condition after 24 hrs by MTT assay. The assay is classed as functional, cell-based. The method in brief: (§1)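 DU145 cells in RPMI 1640 with 10% heat-inactivated FBS, seeded at 1×10^4 cells/well, settled 4 h at 37 °C in 5% CO2. Then held 12 h either normoxic or hypoxic (94% N2, 5% CO2, 1% O2). Compound added and incubated a further 24 h under the same condition. Read by MTT; inhibition expressed as % of parallel negative controls. Mean ± SD of 3 experiments in triplicate.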
For orientation: Tetrazolium dyes change colour on reduction, which living cells bring about.

Assay [3] deals with DU-145. In words: Inhibition of hypoxia-induced of VEGF production in human DU145 cells at 10 to 30 uM after 24 hrs by Western blotting analysis. Type of assay: functional, cell-based. The method in brief:
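DU145 cells at 40% confluence pre-incubated 12 h normoxic or hypoxic (1% O2), then treated 24 h. Medium incubated 12 h at 4 °C with anti-VEGF antibody, then with protein G agarose for 2 h at 4 °C. Beads washed 4 times in lysis buffer and boiled 5 min in SDS sample buffer. Run on SDS-PAGE, Western blotted, ECL detection.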
A general note: A western blot detects proteins with antibodies after separation by electrophoresis.

The subject of assay [4] is DU-145. In words: Inhibition of hypoxia-induced accumulation of HIF-1alpha in human DU145 cells at 10 to 30 uM after 24 hrs by Western blotting analysis. Type of assay: functional, cell-based. The method in brief: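 DU145 cells at 40% confluence pre-incubated 12 h normoxic (5% CO2, 37 °C) or hypoxic (94% N2, 5% CO2, 1% O2). Then treated 24 h under the same condition. Cells rinsed in ice-cold PBS and lysed in Tris-HCl pH 7.5 buffer with EDTA, PMSF, NaF, vanadate, SDS and protease/phosphatase inhibitors. Lysates run on SDS-PAGE and blotted with anti-HIF-1α and anti-β-actin. ECL detection.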

The test system of assay [5] is DU-145. In words: Antiproliferative activity against human DU145 cells assessed as growth inhibition under hypoxic condition at 30 uM after 24 hrs by MTT assay. Type of assay: functional, cell-based. The method in brief:
as §1

For assay [6], the system named is DU-145. As to the kind of experiment: Antiproliferative activity against human DU145 cells assessed as growth inhibition under normoxic condition at 30 uM after 24 hrs by MTT assay. The assay is classed as functional, cell-based. In a few lines:
as §1

The subject of assay [7] is DU-145. In words: Antiproliferative activity against human DU145 cells assessed as maximal growth inhibition under hypoxic condition at 10 uM after 24 hrs by MTT assay. The assay is classed as functional. Particulars: DU-145, 24 h. The method in brief:
as §1

Active and inactive are the calls of the source. The calls are words filed in the database; no cut-off is given here.

A word on the inhibition: it is the relative decrease from the control value, in per cent. `C=C1CCC[C@H]2[C@](C)(CC3=C(O)C(=O)C=C(OC)C3=O)[C@@H](C)CC[C@]12C`: the inhibition result in the assay with DU-145 [1] was “inactive”.

Regarding `C=C1CCC[C@H]2[C@](C)(Cc3cc(C(=O)OC)cc(O)c3O)[C@@H](C)CC[C@]12C`, in the assay on DU-145 [2], the inhibition result was “Dose-dependent effect”. Take `CC1=CCC[C@H]2[C@@H](C)[C@@](C)(CC3=C(O)C(=O)C=C(N)C3=O)CC[C@]12C`: the inhibition entry in the assay with DU-145 [1], with DU-145 [3] and in the assay on DU-145 [4] was “inactive” each time.

Consider `C=C1CCC[C@H]2[C@](C)(CC3=C(O)C(=O)C=C(NCC(C)C)C3=O)[C@@H](C)CC[C@@]12C`, for which the inhibition entry in the assay with DU-145 [1] was “inactive”. As for `C=C1CCC[C@H]2[C@](C)(CC3=C(O)C(=O)C=C(NCC(C)C)C3=O)[C@@H](C)CC[C@]12C`, the inhibition result with DU-145 [1] was “inactive”. On the same count and under the same terms, in the case of `C=C1CCC[C@H]2[C@](C)(CC3=C(O)C(=O)C=C(NCCc4ccccc4)C3=O)[C@@H](C)CC[C@@]12C` it was “inactive”.

For `COC1=CC(=O)C(O)=C(C[C@@]2(C)CC[C@]3(C)C(C)=CCC[C@H]3[C@H]2C)C1=O`, in the assay on DU-145 [1], the inhibition result was “inactive”. For `C=C1CCC[C@H]2[C@](C)(Cc3cc(C(=O)OC)ccc3O)[C@@H](C)CC[C@]12C`, in the assay on DU-145 [2], the inhibition entry is “Dose-dependent effect”. The inhibition result with DU-145 [5], in the assay on DU-145 [3], in the assay with DU-145 [6] and in the assay with DU-145 [4] was “Active” each time. Further, the inhibition at 10 µM in the assay on DU-145 [7] came out at 43%.
